Paper PMC5910468 (Advances in Therapy, 2018)
Where two headings read alike, the source gives them in different places.

Tests used:
[1] = semaglutide; cited from earlier work
[2] = SUSTAIN 6, no change with placebo, cited from earlier work
[3] = format: in vivo, human; conditions: for AUC0–168h,sema,SS estimated race ratio [95% CI] (Japanese/Caucasian) / Cmax,sema,SS estimated race ratio [95% CI] (Japanese/Caucasian): steady state
Outline: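 Healthy Japanese or Caucasian men, s.c. once weekly with stepwise escalation from 0.25 mg. Plasma drug measured by validated LC–MS/MS. Dense sampling 0–168 h after first dose and 0–840 h after last dose (day 84), with pre-dose troughs from day 7 to 84. AUC0–168h by linear trapezoidal method at actual times. Racc,DC = (AUC_SS/last dose)/(AUC_SD/first dose). Log values fitted by linear normal model (race, dose, race×dose) and back-transformed to ratios with 95% CI.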

[4] = Pulse rate change from baseline to end of treatment; format: in vivo, human
[5] = Anti-semaglutide antibodies; format: in vivo, human; conditions: both populations, 0.5 and 1.0 mg, at follow-up
[6] = format: in vivo, human; conditions: for Gastrointestinal disorders, proportion of subjects / Adverse events, proportion of subjects: 8 subjects
Outline: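 Double-blind, placebo-controlled, 13 weeks of once-weekly s.c. dosing plus 5 weeks of follow-up. Monitored adverse events, hypoglycemic episodes, vital signs, ECG and physical examination. Laboratory tests covered hematology, biochemistry, calcitonin and urinalysis, and anti-drug antibodies were measured at follow-up. Every randomized subject given at least one dose was included in the safety analysis.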

[7] = semaglutide 0.5 mg s.c. once weekly
[8] = semaglutide 1.0 mg s.c. once weekly
[9] = Japanese subjects, 0.5 mg, placebo 16.7%
[10] = Japanese subjects, 1.0 mg, placebo 16.7%

CC[C@H](C)[C@H](NC(=O)[C@H](Cc1ccccc1)NC(=O)[C@H](CCC(=O)O)NC(=O)[C@H](CCCCNC(=O)COCCOCCNC(=O)COCCOCCNC(=O)CC[C@H](NC(=O)CCCCCCCCCCCCCCCCC(=O)O)C(=O)O)NC(=O)[C@H](C)NC(=O)[C@H](C)NC(=O)[C@H](CCC(N)=O)NC(=O)CNC(=O)[C@H](CCC(=O)O)NC(=O)[C@H](CC(C)C)NC(=O)[C@H](Cc1ccc(O)cc1)NC(=O)[C@H](CO)NC(=O)[C@H](CO)NC(=O)[C@@H](NC(=O)[C@H](CC(=O)O)NC(=O)[C@H](CO)NC(=O)[C@@H](NC(=O)[C@H](Cc1ccccc1)NC(=O)[C@@H](NC(=O)CNC(=O)[C@H](CCC(=O)O)NC(=O)C(C)(C)NC(=O)[C@@H](N)Cc1cnc[nH]1)[C@@H](C)O)[C@@H](C)O)C(C)C)C(=O)N[C@@H](C)C(=O)N[C@@H](Cc1c[nH]c2ccccc12)C(=O)N[C@@H](CC(C)C)C(=O)N[C@H](C(=O)N[C@@H](CCCNC(=N)N)C(=O)NCC(=O)N[C@@H](CCCNC(=N)N)C(=O)NCC(=O)O)C(C)C [Semaglutide]
Half-life (t1/2) [1]: ~ 1 week
Mean pulse rate increase ([2]; semaglutide 0.5 mg): 2.1 bpm
Mean pulse rate increase ([2]; semaglutide 1.0 mg): 2.4 bpm
Dose-corrected accumulation ratio ([3]; overall statement, once-weekly dosing, both races and doses): approximately 2
Racc,DC,sema estimated race ratio [95% CI] (Japanese/Caucasian) ([3]; semaglutide 0.5 mg): 0.87 [0.78; 0.96]
AUC0–168h,sema,SS estimated race ratio [95% CI] (Japanese/Caucasian) [3, 7]: 1.06 [0.92; 1.23]
Cmax,sema,SS estimated race ratio [95% CI] (Japanese/Caucasian) [3, 7]: 1.06 [0.91; 1.23]
Racc,DC,sema estimated race ratio [95% CI] (Japanese/Caucasian) ([3]; semaglutide 1.0 mg): 0.90 [0.82; 1.00]
AUC0–168h,sema,SS estimated race ratio [95% CI] (Japanese/Caucasian) [3, 8]: 0.99 [0.85; 1.16]
Cmax,sema,SS estimated race ratio [95% CI] (Japanese/Caucasian) [3, 8]: 1.02 [0.87; 1.19]
Pulse rate increase from baseline to end of treatment ([4]; Caucasian subjects, 0.5 mg, placebo 2.8 bpm): 14.6 bpm
Pulse rate increase from baseline to end of treatment ([4]; Caucasian subjects, 1.0 mg, placebo 2.8 bpm): 10.5 bpm
Pulse rate increase from baseline to end of treatment ([4]; Japanese subjects, 0.5 mg, placebo decrease of 0.5 bpm): 8.5 bpm
Pulse rate increase from baseline to end of treatment ([4]; Japanese subjects, 1.0 mg, placebo decrease of 0.5 bpm): 10.4 bpm
Development of anti-semaglutide antibodies [5]: No subjects developed anti-semaglutide antibodies
Gastrointestinal disorders, proportion of subjects ([6]; Caucasian subjects, 0.5 mg, placebo 0.0%): 25.0%
Adverse events, proportion of subjects ([6]; Caucasian subjects, 0.5 mg, placebo 33.3%): 50.0%
Gastrointestinal disorders, proportion of subjects ([6]; Caucasian subjects, 1.0 mg, placebo 0.0%): 25.0%
Adverse events, proportion of subjects ([6]; Caucasian subjects, 1.0 mg, placebo 33.3%): 62.5%
Adverse events, proportion of subjects [6, 9]: 75.0%
Gastrointestinal disorders, proportion of subjects [6, 9]: 62.5%
Adverse events, proportion of subjects [6, 10]: 62.5%
Gastrointestinal disorders, proportion of subjects [6, 10]: 37.5%
Biochemistry parameters, including amylase, lipase and calcitonin ([6]; any of the treatment or race groups): No noticeable trends
ECG readings or physical examinations ([6]; both populations, 0.5 and 1.0 mg): no clinically significant abnormalities
Hypoglycemic events ([6]; both populations, 0.5 and 1.0 mg, during the trial): No hypoglycemic events were reported
Severity of adverse events ([6]; both populations, 0.5 and 1.0 mg, none were severe): mild to moderate
